≈ marks a conversion by molar mass, not a printed value.
Key:
[1] = test system: Staphylococcus aureus; assay: Antibacterial activity against methicilin-resistant Staphylococcus aureus NRS 191 assessed as reduction in bacterial growth; format: functional
Outline: (§1)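 CLSI broth microdilution in cation-supplemented Mueller–Hinton broth II. Starter cultures were grown overnight at 37 °C with shaking from a single MHA colony, then diluted by OD600 to ~10^6 CFU/mL. Compounds came from 10 mg/mL DMSO stocks and were tested two-fold from 64 to 0.5 mg/L. Plates were incubated 37 °C for 18–24 h. MIC was taken as the lowest concentration with no visible growth. Three independent runs, each in duplicate.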

[2] = test system: Staphylococcus aureus; assay: Bactericidal activity against Staphylococcus aureus ATCC 29213 incubated for 24 hrs by time-kill assay; format: functional, organism-based
Outline: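 Time-kill: S. aureus ATCC 29213 at ~10^6 CFU/mL in MHBII, exposed to 1× and 10× MIC, 37 °C with shaking for 24 h. Surviving CFU/mL plotted over time; mean of replicate experiments in duplicate.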

[3] = test system: Staphylococcus aureus; assay: Antibacterial activity against methicilin-resistant Staphylococcus aureus NRS 100 assessed as reduction in bacterial growth; format: functional; outline: as §1
[4] = test system: Enterococcus faecalis; assay: Antibacterial activity against vancomycin-susceptible Enterococcus faecalis NR 31884 assessed as inhibition of bacterial growth incubated for 18 to 24 hrs by broth microdilution assay; format: functional; conditions: time 18-24 hrs
Outline: (§2)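 CLSI broth microdilution in cation-supplemented Mueller–Hinton broth II; overnight starter cultures (37 °C, shaking, 18–24 h) adjusted by OD600 to ~10^6 CFU/mL. Compounds dosed from DMSO stocks (10 mg/mL stock) as two-fold dilutions, 64–0.5 mg/L. Plates held 37 °C, 18–24 h. MIC = lowest concentration without visible growth. Three independent runs, each in duplicate.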

[5] = test system: Staphylococcus aureus; assay: Antibacterial activity against methicilin-resistant Staphylococcus aureus NRS 193 assessed as reduction in bacterial growth; format: functional; outline: as §1
[6] = test system: Enterococcus faecalis; assay: Antibacterial activity against vancomycin-susceptible Enterococcus faecalis NR 31888 assessed as inhibition of bacterial growth incubated for 18 to 24 hrs by broth microdilution assay; format: functional; conditions: time 18-24 hrs; outline: as §2
[7] = test system: Staphylococcus aureus; assay: Antibacterial activity against methicilin-resistant Staphylococcus aureus NRS 192 assessed as reduction in bacterial growth; format: functional; outline: as §1
[8] = test system: Enterococcus faecalis; assay: Antibacterial activity against vancomycin-susceptible Enterococcus faecalis NR 31887 assessed as inhibition of bacterial growth incubated for 18 to 24 hrs by broth microdilution assay; format: functional; conditions: time 18-24 hrs; outline: as §2
[9] = test system: Escherichia coli; assay: Antibacterial activity against Escherichia coli ATCC 25922 assessed as reduction in bacterial growth; format: functional; outline: as §2
[10] = Cytotoxicity against african green monkey Vero cells assessed as reduction in cell viability incubated for 72 hrs by MTT assay; format: toxicity, cell-based; conditions: chlorocebus sabaeus
Outline: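 Vero (ATCC CCL-81) cells seeded at ~10^3 per well, 37 °C, 5% CO2. After 24 h, compound added at 100–12.5 μg/mL for 72 h. MTT then given for 4 h at 37 °C, formazan dissolved in DMSO, absorbance read at 540 nm. CC50 taken as the concentration giving 50% viability loss; doxorubicin as positive control; triplicate.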

[11] = test system: Staphylococcus aureus; assay: Antibacterial activity against methicilin-resistant Staphylococcus aureus NRS 119 assessed as reduction in bacterial growth; format: functional; outline: as §1
[12] = Selectivity index, ratio of CC50 for cytotoxicity against african green monkey Vero cells assessed as reduction in cell viability to MIC for antibacterial activity against Staphylococcus aureus ATCC 29213 assessed as reduction in bacterial growth; format: toxicity, cell-based; conditions: read-out: Selectivity Index
[13] = test system: Klebsiella pneumoniae; assay: Antibacterial activity against Klebsiella pneumoniae BAA-1705 assessed as reduction in bacterial growth; format: functional; outline: as §2
[14] = test system: Enterococcus faecalis; assay: Antibacterial activity against vancomycin-susceptible Enterococcus faecalis NR 31886 assessed as inhibition of bacterial growth incubated for 18 to 24 hrs by broth microdilution assay; format: functional; conditions: time 18-24 hrs; outline: as §2
[15] = test system: Enterococcus faecium; assay: Antibacterial activity against vancomycin-resistant Enterococcus faecium NR 31912 assessed as inhibition of bacterial growth
[16] = test system: Enterococcus faecium; assay: Antibacterial activity against vancomycin-resistant Enterococcus faecium NR 31909 assessed as inhibition of bacterial growth
[17] = test system: Staphylococcus aureus; assay: Antibacterial activity against vancomycin-resistant Staphylococcus aureus VRS 1 assessed as reduction in bacterial growth; format: functional; outline: as §1
[18] = test system: Acinetobacter baumannii; assay: Antibacterial activity against Acinetobacter baumannii BAA-1605 assessed as reduction in bacterial growth; format: functional; outline: as §2
[19] = test system: Staphylococcus aureus; assay: Antibacterial activity against vancomycin-resistant Staphylococcus aureus VRS 12 assessed as reduction in bacterial growth; format: functional; outline: as §1
[20] = test system: Enterococcus faecium; assay: Antibacterial activity against vancomycin-resistant Enterococcus faecium NR 31903 assessed as inhibition of bacterial growth
[21] = test system: Pseudomonas aeruginosa; assay: Antibacterial activity against Pseudomonas aeruginosa ATCC 27853 assessed as reduction in bacterial growth; format: functional; outline: as §2
[22] = test system: Staphylococcus aureus; assay: Antibacterial activity against methicilin-resistant Staphylococcus aureus NRS 194 assessed as reduction in bacterial growth; format: functional; outline: as §1
[23] = test system: Staphylococcus aureus; assay: Antibacterial activity against Staphylococcus aureus ATCC 29213 assessed as reduction in bacterial growth; format: functional; outline: as §2
[24] = test system: Staphylococcus aureus; assay: Antibacterial activity against methicilin-resistant Staphylococcus aureus NRS 186 assessed as reduction in bacterial growth; format: functional; outline: as §1
[25] = test system: Staphylococcus aureus; assay: Antibacterial activity against methicilin-resistant Staphylococcus aureus NRS 198 assessed as reduction in bacterial growth; format: functional; outline: as §1
[26] = test system: Staphylococcus aureus; assay: Antibacterial activity against methicilin-resistant Staphylococcus aureus NRS 129 assessed as reduction in bacterial growth; format: functional; outline: as §1
[27] = test system: Enterococcus faecalis; assay: Antibacterial activity against vancomycin-susceptible Enterococcus faecalis NR 31885 assessed as inhibition of bacterial growth incubated for 18 to 24 hrs by broth microdilution assay; format: functional; conditions: time 18-24 hrs; outline: as §2
[28] = test system: Staphylococcus aureus; assay: Antibacterial activity against vancomycin-resistant Staphylococcus aureus VRS 4 assessed as reduction in bacterial growth; format: functional; outline: as §1

SMILES | MIC [1] | MIC [3] | MIC [4] | MIC [5] | MIC [6] | MIC [7] | MIC [8] | CC50 at 72 h [10] | MIC [11] | MIC [14] | MIC [15] | MIC [16] | MIC [17] | MIC [19] | MIC [20] | MIC [22] | MIC [23] | MIC [24] | MIC [25] | MIC [26] | further results
O=C1N/C(=N\c2nc3ccccc3o2)S/C1=C\c1cc(Cl)ccc1O | 0.5 µg/mL (≈ 1.34 µM) | 0.5 µg/mL (≈ 1.34 µM) | 4 µg/mL (≈ 10.8 µM) | 1 µg/mL (≈ 2.69 µM) | 4 µg/mL (≈ 10.8 µM) | 1 µg/mL (≈ 2.69 µM) | 2 µg/mL (≈ 5.38 µM) | > 20 µg/mL | 1 µg/mL (≈ 2.69 µM) | 4 µg/mL (≈ 10.8 µM) | 0.125 µg/mL (≈ 0.336 µM) | 0.125 µg/mL (≈ 0.336 µM) | 1 µg/mL (≈ 2.69 µM) | 0.5 µg/mL (≈ 1.34 µM) | 1 µg/mL (≈ 2.69 µM) | 1 µg/mL (≈ 2.69 µM) | 1 µg/mL (≈ 2.69 µM) | 0.5 µg/mL (≈ 1.34 µM) | 1 µg/mL (≈ 2.69 µM) | 0.5 µg/mL (≈ 1.34 µM) | Activity [2]: Dose-Dependent Effect; MIC [9]: > 64 µg/mL; selectivity ratio [12]: > 20; MIC [13]: > 64 µg/mL; MIC [18]: > 64 µg/mL; MIC [21]: > 64 µg/mL; MIC [27]: 4 µg/mL (≈ 10.8 µM); MIC [28]: 1 µg/mL (≈ 2.69 µM)
CN(C)c1ccc(O)c2c1C[C@H]1C[C@H]3[C@H](N(C)C)C(O)=C(C(N)=O)C(=O)[C@@]3(O)C(O)=C1C2=O [MINOCYCLINE] | – | – | 0.5 µg/mL (≈ 1.09 µM) | – | 0.5 µg/mL (≈ 1.09 µM) | – | 8 µg/mL (≈ 17.5 µM) | – | – | 0.5 µg/mL (≈ 1.09 µM) | 8 µg/mL (≈ 17.5 µM) | 8 µg/mL (≈ 17.5 µM) | – | – | 8 µg/mL (≈ 17.5 µM) | – | – | – | – | – | MIC [27]: 0.5 µg/mL (≈ 1.09 µM)
COc1cccc2c1C(=O)c1c(O)c3c(c(O)c1C2=O)C[C@@](O)(C(=O)CO)C[C@@H]3O[C@H]1C[C@H](N)[C@H](O)[C@H](C)O1 [DOXORUBICIN] | – | – | – | – | – | – | – | 10 µg/mL (≈ 18.4 µM) | – | – | – | – | – | – | – | – | – | – | – | – | –
COc1cc(/C=C2\S/C(=N/c3nc4ccccc4o3)NC2=O)ccc1O | 2 µg/mL (≈ 5.44 µM) | 2 µg/mL (≈ 5.44 µM) | 16 µg/mL (≈ 43.6 µM) | 4 µg/mL (≈ 10.9 µM) | 16 µg/mL (≈ 43.6 µM) | 4 µg/mL (≈ 10.9 µM) | 16 µg/mL (≈ 43.6 µM) | > 40 µg/mL | 4 µg/mL (≈ 10.9 µM) | 16 µg/mL (≈ 43.6 µM) | 0.25 µg/mL (≈ 0.68 µM) | 0.25 µg/mL (≈ 0.68 µM) | 4 µg/mL (≈ 10.9 µM) | 2 µg/mL (≈ 5.44 µM) | 4 µg/mL (≈ 10.9 µM) | 4 µg/mL (≈ 10.9 µM) | 2 µg/mL (≈ 5.44 µM) | 2 µg/mL (≈ 5.44 µM) | 4 µg/mL (≈ 10.9 µM) | 4 µg/mL (≈ 10.9 µM) | MIC [9]: > 64 µg/mL; selectivity ratio [12]: > 20; MIC [13]: > 64 µg/mL; MIC [18]: > 64 µg/mL; MIC [21]: > 64 µg/mL; MIC [27]: 16 µg/mL (≈ 43.6 µM); MIC [28]: 4 µg/mL (≈ 10.9 µM)
C[C@@H](O)[C@H]1C(=O)N2C(C(=O)O)=C(S[C@@H]3CN[C@H](C(=O)N(C)C)C3)[C@H](C)[C@H]12 [MEROPENEM] | 64 µg/mL (≈ 167 µM) | 32 µg/mL (≈ 83.4 µM) | – | 64 µg/mL (≈ 167 µM) | – | 8 µg/mL (≈ 20.9 µM) | – | – | 64 µg/mL (≈ 167 µM) | – | – | – | 64 µg/mL (≈ 167 µM) | 8 µg/mL (≈ 20.9 µM) | – | 1 µg/mL (≈ 2.61 µM) | 0.125 µg/mL (≈ 0.326 µM) | 8 µg/mL (≈ 20.9 µM) | 64 µg/mL (≈ 167 µM) | 4 µg/mL (≈ 10.4 µM) | MIC [28]: 64 µg/mL (≈ 167 µM)

Source: ChEMBL document CHEMBL5329174, “Discovery of benzoxazole-thiazolidinone hybrids as promising antibacterial agents against Staphylococcus aureus and Enterococcus species” (RSC Med Chem, 2023)
